As a reminder, the EC50 is the concentration that produces a half-maximal response. Usually Emax stands for the greatest response seen or fitted, relative to the assay's reference.

The values below come from ChEMBL document CHEMBL4340513, “Dual-targeting Rutaecarpine-NO donor hybrids as novel anti-hypertensive agents by promoting release of CGRP” (Eur J Med Chem, 2019).

The source made the active and inactive calls. No cut-off for these calls is given here.

The subject of test [1] is Aorta. In words: Vasodilating activity in Sprague-Dawley rat aortic rings assessed as reduction in phenylephrine-induced contractions. Format: functional, tissue-based. Summed up: (§1)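 Thoracic aorta rings (4 mm) from male SD rats (250-300 g, chloral hydrate anesthesia), cleaned of fat and connective tissue and held at 2 g resting force in Krebs' solution. After KCl response, washout and 30 min re-equilibration, rings got L-cysteine (1 µM final, 10 min), then phenylephrine contraction (2 µM final). Cumulative concentration–response curve at 10^-9–10^-6 M final gave EC50. DMSO ≤0.1%.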

Test [2] has as its system Aorta. In words: Vasodilating activity in Sprague-Dawley rat aortic rings assessed as reduction in phenylephrine-induced contractions relative to control. Format: functional. Summed up:
as §1

Test [3] deals with Aorta. Briefly: Vasodilating activity in Sprague-Dawley rat aortic rings assessed as reduction in phenylephrine-induced contractions at 1:1 ratio of test compound to furoxan relative to control. Format: functional.
Test [4] concerns Rattus norvegicus. Briefly: Increase in CGRP level in Sprague-Dawley rat blood at 20 to 40 mg/kg, ip by ELISA. Format: functional, organism-based. In short, it runs like this: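 Rat serum CGRP was quantified with a commercial CGRP ELISA kit per the manufacturer. Optical density was read at 450 nm and concentrations were expressed as pg/mL.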
(ELISA stands for enzyme-linked immunosorbent assay.)

Test [5] deals with Aorta. Briefly: Vasodilating activity in Sprague-Dawley rat aortic rings assessed as reduction in phenylephrine-induced contractions at 1:1 ratio of test compound to furoxan. The test is classed as functional, tissue-based.
Test [6] concerns Aorta. Briefly: Vasodilating activity in Sprague-Dawley rat aortic rings assessed as reduction in phenylephrine-induced contractions in presence of L-cysteine and TRPA1 antagonist HC030031. The test is classed as functional, tissue-based. In short, it runs like this: (§2)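 SD rat aortic rings were prepared as for the standard ring assay and randomly grouped. They were preincubated 10 min with L-cysteine (1 µM final) alone or with HC030031 (10 µM), capsazepine (10 µM), both, or CGRP(8-37) (10 µM, in water), all final. Phenylephrine contraction (2 µM final) preceded a cumulative concentration–response curve at 10^-9–10^-6 M final. Mean, n = 5.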

Test [7] relates to Aorta. In words: Vasodilating activity in Sprague-Dawley rat aortic rings assessed as reduction in phenylephrine-induced contractions in presence of L-cysteine and TRPV1 antagonist capsazepine. The test is classed as functional, tissue-based. In short, it runs like this:
as §2

In test [8] the test system is Rattus norvegicus. Briefly: Antihypertensive activity in carotid cannulated Sprague-Dawley rat assessed as reduction in systolic arterial pressure at 20 to 40 mg/kg, ip measured within 2 hrs relative to rutaecarpine. The test is classed as functional, organism-based. In short, it runs like this: (§3)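 Male SD rats (250-300 g) under sodium pentobarbital (40 mg/kg, 10 mg/kg supplements), kept at 37°C and tracheotomized. The right carotid artery was cannulated to a pressure transducer. Once pressure was stable, compounds suspended in sodium carboxymethyl cellulose were given i.p. at 20 or 40 mg/kg. Arterial pressure was recorded continuously for 2 h to derive its decrease.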

Test [9] concerns Rattus norvegicus. Briefly: Antihypertensive activity in carotid cannulated Sprague-Dawley rat assessed as reduction in diastolic arterial pressure at 20 to 40 mg/kg, ip measured within 2 hrs relative to rutaecarpine. The test is classed as functional, organism-based. In short, it runs like this:
as §3

The test system of test [10] is Aorta. In words: Vasodilating activity in Sprague-Dawley rat aortic rings assessed as reduction in phenylephrine-induced contractions in presence of L-cysteine and CGRP receptor antagonist CGRP(8 to 37). Format: functional, tissue-based. Summed up:
as §2

In the case of `O=c1c2cc(OCCOCCOCCNCc3c(-c4ccoc4)no[n+]3[O-])ccc2nc2n1CCc1c-2[nH]c2ccccc12`, the EC50 in the test on Aorta [1] was determined as 22500 nM. For the same compound, in the test on Aorta [2], the Emax was 30.6%.
The like results for `O=c1c2cc(OCCOCCOCCNCc3c(-c4cccc5ccccc45)no[n+]3[O-])ccc2nc2n1CCc1c-2[nH]c2ccccc12` were, in that order, 1410 nM and 45.3%.
The like results for `O=c1c2cc(OCCOCCOCCNCc3c(-c4ccccc4)no[n+]3[O-])ccc2nc2n1CCc1c-2[nH]c2ccccc12` were, in that order, 774 nM and 54.6%.
The like results for `O=c1c2cc(OCCOCCOCCNCc3c(-c4ccsc4)no[n+]3[O-])ccc2nc2n1CCc1c-2[nH]c2ccccc12` were, in that order, 30.7 nM and 73.6%.
For `CC(C)c1ccc(-c2no[n+]([O-])c2CNCCOCCOCCOc2ccc3nc4n(c(=O)c3c2)CCc2c-4[nH]c3ccccc23)cc1`, the EC50 in the test on Aorta [1] amounted to 2590 nM. For the same compound, the Emax in the test with Aorta [2] amounted to 40.9%.
For the compound `O=c1c2ccccc2nc2n1CCc1c-2[nH]c2ccccc12` [RUTAECARPINE], the results for the EC50 in the test with Aorta [1] and in the test on Aorta [5] were 156 nM and 29.7 nM, respectively. In addition, the figures for the Emax with Aorta [3] and in the test on Aorta [2] were 75.3% and 66.3%, respectively. Also, the outcome in the test with Rattus norvegicus [4] was inactive.
In the case of `O=c1c2cc(OCc3c(-c4ccccc4)no[n+]3[O-])ccc2nc2n1CCc1c-2[nH]c2ccccc12`, in the test on Aorta [1], the EC50 worked out at 13.1 nM. The result in the test with Aorta [6], in the test with Rattus norvegicus [4], in the test on Aorta [7] and in the test with Aorta [10] was inactive. The result in the test with Rattus norvegicus [8] and with Rattus norvegicus [9] was Active. In the test on Aorta [2], the Emax came to 85.2%.
With `O=c1c2cc(OCCOCCNCc3c(-c4ccccc4)no[n+]3[O-])ccc2nc2n1CCc1c-2[nH]c2ccccc12`, in the test on Aorta [1], the EC50 came to 15.2 nM. The Emax with Aorta [2] is 81.4%.
The like results for `O=c1c2ccccc2nc2n1CCc1c-2[nH]c2ccc(OCCOCCOCCNCc3c(-c4ccccc4)no[n+]3[O-])cc12` were, in that order, 112 nM and 64.2%.
The like results for `CCOc1ccccc1-c1no[n+]([O-])c1CNCCOCCOCCOc1ccc2nc3n(c(=O)c2c1)CCc1c-3[nH]c2ccccc12` were, in that order, 116 nM and 69.9%.
`O=c1c2ccccc2nc2n1CCc1c-2n(CCOCCOCCNCc2c(-c3ccccc3)no[n+]2[O-])c2ccccc12`: in the test on Aorta [1], the EC50 was 2040 nM. For the same compound, the Emax in the test on Aorta [2] came out at 43.2%.
The like results for `O=c1c2cc(OCCOCCOCCNCc3c(-c4cccc(F)c4)no[n+]3[O-])ccc2nc2n1CCc1c-2[nH]c2ccccc12` were, in that order, 158 nM and 77.3%.
